Test results as given in PMC6092622 (The EMBO Journal, 2018).
Where two headings read alike, the source gives them in different places.

Key:
IKK and SOD1/IKK mice = format: in vivo, mouse
Procedure, shortened: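 Transgene expression was active in the sustained cohort (DOX withdrawn at P20–25). Mice of all four genotypes got a Porcupine inhibitor by daily oral gavage at 10 mg/kg for 12 days, from P25 (sacrificed at P38) or from P90 (to P102). It was suspended in PBS + 5% Tween-80 + 5% PEG-400; vehicle controls were included. Spinal cord sections were immunostained; Ki-67 and CD45 required citrate antigen retrieval. Cell densities are per area unit.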

human CB2 [1] = target: T1, human CB2 (Homo sapiens, UniProt P34972); experiment: cAMP assay in CHO cells stably expressing human CB2; format: cell-based; settings: in words
Procedure, shortened: (§1)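 cAMP assays were run in CHO cells stably expressing human CB2 or mouse CB2. Efficacy is expressed as % of the response to 1 μM CP55940.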

SOD1 (G93A) mice = experiment: CB2 ligands given i.p. to SOD1; format: in vivo, mouse; settings: for fraction of LC3A bright MN: P25 to P35, vehicle 23.4 ± 7.7; for misfolded SOD1: high-burden MN fraction: P25 to P35, vehicle 25.4 ± 5.5%; for %IBA1+ area (microglial expansion): P25 to P35, SOD1-veh 9.7 ± 0.4%
Procedure, shortened: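 Male SOD1(G93A) mice got daily i.p. CB2 agonists (10 mg/kg) or inverse agonist (30 mg/kg) as a microsuspension in 1% Tween-80/0.9% NaCl with 0.2% parabens, or vehicle. Spinal cords were perfusion-fixed and cut into 40 μm free-floating sections. CD4 was stained after citrate-heat antigen retrieval. IBA1 was scored as the thresholded area fraction of ventral-horn ROIs. High-burden MN cutoff: 75th percentile of vehicle-treated SOD1. Used 8–10 sections/mouse, ≥4 mice/group.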

human CB2 [2] = target: T1, human CB2; format: binding; settings: CB2 versus CB1, as stated in text
Procedure, shortened: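 Competition binding used [3H]-CP55940 radioligand on membranes from cells expressing human CB2 or human CB1, so that selectivity could be compared. Each compound was tested at 10 concentrations in triplicate. Ki values were calculated from a single experiment.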

mouse CB2 = mouse CB2 (Mus musculus, UniProt P47936); experiment: cAMP assay in CHO cells stably expressing mouse CB2; format: cell-based; settings: in words
Procedure, shortened: as §1

WT mice = experiment: CB2 agonists given to WT mice, IBA1 immunostaining; format: in vivo, mouse; settings: IBA1 staining
[3] = 30 mg/kg once daily i.p., P25 to P35
[4] = 10 mg/kg once daily i.p., P25 to P35

Chain of mouse CB2 (P47936 whole entry): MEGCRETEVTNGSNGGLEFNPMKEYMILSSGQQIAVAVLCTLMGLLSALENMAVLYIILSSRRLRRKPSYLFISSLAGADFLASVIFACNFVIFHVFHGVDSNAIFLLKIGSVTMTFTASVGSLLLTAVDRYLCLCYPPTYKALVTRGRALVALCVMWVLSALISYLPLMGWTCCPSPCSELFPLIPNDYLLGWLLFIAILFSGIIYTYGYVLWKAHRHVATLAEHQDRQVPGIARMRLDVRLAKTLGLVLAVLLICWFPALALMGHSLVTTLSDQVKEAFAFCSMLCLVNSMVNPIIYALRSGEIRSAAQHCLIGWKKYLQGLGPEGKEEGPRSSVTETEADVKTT
T1 sequence (P34972 whole entry): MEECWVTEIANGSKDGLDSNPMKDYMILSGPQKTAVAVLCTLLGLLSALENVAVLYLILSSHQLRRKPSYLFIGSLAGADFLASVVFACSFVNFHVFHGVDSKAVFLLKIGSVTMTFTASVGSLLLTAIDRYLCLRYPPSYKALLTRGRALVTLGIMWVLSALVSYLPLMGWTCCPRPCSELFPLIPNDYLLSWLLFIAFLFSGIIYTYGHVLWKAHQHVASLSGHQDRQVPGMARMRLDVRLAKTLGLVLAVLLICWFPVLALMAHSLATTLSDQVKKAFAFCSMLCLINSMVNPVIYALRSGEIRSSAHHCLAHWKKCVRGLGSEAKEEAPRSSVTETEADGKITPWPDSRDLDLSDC

| SMILES | functional activity in cAMP assay, human CB2 (human CB2 [1]) | binding selectivity against CB1 (human CB2 [2]) [fold] | functional activity in cAMP assay, mouse CB2 (mouse CB2) | infiltration of CD4+ lymphocytes in spinal cord (SOD1 (G93A) mice; [4]) | %IBA1+ area (microglial expansion) (SOD1 (G93A) mice; 10 mg/kg once daily i.p.) [%] | fraction of LC3A bright MN (SOD1 (G93A) mice; 10 mg/kg once daily i.p.) [%] | misfolded SOD1: high-burden MN fraction (SOD1 (G93A) mice; 10 mg/kg once daily i.p.) [%] | effect on microglial size in WT animals (WT mice) | further results |
| --- | --- | --- | --- | --- | --- | --- | --- | --- | --- |
| Cc1cc(-c2ccc(CC(=O)Nc3ccc(-c4cccnc4)cc3)cc2)ccn1 [Compound C59] |  |  |  |  |  |  |  |  | WNT5a immunoreactivity (IKK and SOD1/IKK mice; 10 mg/kg daily oral gavage for 12 days from P25, sacrifice at P38): < 10 % of vehicle‐treated (Veh) SOD1/IKK; decrease in misfolded SOD1 and LC3A levels in SOD1/IKK versus SOD1 littermates (IKK and SOD1/IKK mice; 10 mg/kg daily oral, P25-P38): completely reverted; number of CD45+ cells (IKK and SOD1/IKK mice; IKK and SOD1/IKK mice, late phase P90 to P102): significantly decreased; number of CD11b+KI-67+ cells (IKK and SOD1/IKK mice; IKK mice, 10 mg/kg daily oral, P25-P38, IKK-Veh 11.0 ± 3.0): 5.4 ± 0.2 cells per 10^4 μm^2; overall IBA1+ area (IKK and SOD1/IKK mice; IKK mice, 10 mg/kg daily oral, P25-P38, IKK-Veh 52.1 ± 6.5): 30.5 ± 4.6%; microglial density (number of IBA1+ cells) (IKK and SOD1/IKK mice; IKK mice, 10 mg/kg daily oral, P25-P38, vehicle 30.4 ± 1.8): 18.2 ± 1.7 cells/10^4 μm^2; number of IBA1+ cells at P102 (IKK and SOD1/IKK mice; IKK mice, late phase P90 to P102, IKK-Veh 16.5 ± 0.7): 7.8 ± 0.3; number of CD11b+KI-67+ cells (IKK and SOD1/IKK mice; SOD1/IKK mice, 10 mg/kg daily oral, P25-P38, SOD1/IKK-Veh 18.0 ± 2.0): 5.0 ± 1.3 cells per 10^4 μm^2; overall IBA1+ area (IKK and SOD1/IKK mice; SOD1/IKK mice, 10 mg/kg daily oral, P25-P38, SOD1/IKK-Veh 53.6 ± 3.9): 39.2 ± 4.9%; microglial density (number of IBA1+ cells) (IKK and SOD1/IKK mice; SOD1/IKK mice, 10 mg/kg daily oral, P25-P38, vehicle 36.2 ± 6.1): 20.2 ± 4.0 cells/10^4 μm^2; number of IBA1+ cells at P102 (IKK and SOD1/IKK mice; SOD1/IKK mice, late phase P90 to P102, SOD1/IKK-Veh 15.8 ± 0.2): 9.41 ± 0.35; number of CD45+ cells (IKK and SOD1/IKK mice; early administration, 10 mg/kg daily oral, P25-P38): strongly decreased |
| CNC(=O)[C@@H](NC(=O)c1cc(OCC2(C)COC2)c(C2CC2)cn1)C(C)(C)C [RO6851228, 5-Cyclopropyl-N-[(1S)-2,2-dimethyl-1-(methylcarbamoyl)propyl]-4-[(3-methyloxetan-3-yl)methoxy]pyridine-2-carboxamide] | inverse agonist activity |  |  |  |  |  |  |  | infiltration of CD4+ lymphocytes in spinal cord (SOD1 (G93A) mice; [3]): did not affect lymphocyte infiltration; microglial morphology (SOD1 (G93A) mice; [3]): expansion of the size and of the complexity of microglial processes; fraction of LC3A bright MN (SOD1 (G93A) mice; 30 mg/kg once daily i.p.): 11.4 ± 13.9%; misfolded SOD1: high-burden MN fraction (SOD1 (G93A) mice; 30 mg/kg once daily i.p.): 10.2 ± 5.1% |
| Cc1nonc1Cn1nnc2c(N3CC[C@H](O)C3)nc(C(C)(C)C)nc21 [RO6866945, (3S)-1-[5-tert-Butyl-3-[(4-methyl-1,2,5-oxadiazol-3-yl)methyl]triazolo[4,5-d]pyrimidin-7-yl]pyrrolidin-3-ol] | full agonists | 939 | full agonists | did not affect lymphocyte infiltration | 4.9 ± 0.2 | 70.8 ± 11.2 | 42.3 ± 8.7 | did not affect microglial size |  |
| Cc1nc([C@@](C)(CC2CC2)NC(=O)c2cc(OCC(F)(F)F)c(C3CC3)cn2)no1 [RO6871085, 5-Cyclopropyl-N-[(1R)-2-cyclopropyl-1-methyl-1-(5-methyl-1,2,4-oxadiazol-3-yl)ethyl]-4-(2,2,2-trifluoroethoxy)pyridine-2-carboxamide] | full agonists | 44 | full agonists | increased the number of CD4^+ cells | 5.2 ± 0.3 | 45.4 ± 5.6 | 69.1 ± 9.5 |  |  |
| NC(=O)[C@@H]1CC(F)(F)CN1C(=O)c1ccc(N2CC(F)(F)C2)c(OCC2CC2)n1 [RO6895896, (2S)-1-[6-(Cyclopropylmethoxy)-5-(3,3-difluoroazetidin-1-yl)pyridine-2-carbonyl]-4,4-difluoro-pyrrolidine-2-carboxamide] | full agonists |  | full agonists | did not affect lymphocyte infiltration | 6.0 ± 0.2 | 73.4 ± 12.4 | 72.4 ± 11.3 | did not affect microglial size |  |
